Data on 18 molecules can be found in ChEMBL document CHEMBL4330163, “Veluflavanones A-P, Cytotoxic Geranylated Flavanones from Dalbergia velutina Stems” (J Nat Prod, 2019).

Some results are limits rather than exact numbers.

Common to all, as to type: functional, cell-based
One experiment relates to KB. In words: Cytotoxicity against human KB cells by MTT assay. Summed up: (§1)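 Modified MTT colorimetric assay on five human cancer lines (KB epidermoid, HeLa S3 cervical, MCF-7 breast, Hep G2 hepatocellular, HT-29 colon adenocarcinoma). Doxorubicin was run as positive control.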
The next experiment deals with HT-29. Nature of the experiment: Cytotoxicity against human HT-29 cells by MTT assay. Summed up: as §1
For another experiment, the system named is MCF7. In words: Cytotoxicity against human MCF7 cells by MTT assay. The method, boiled down:
as §1

For the next experiment, the system named is HepG2. Nature of the experiment: Cytotoxicity against human HepG2 cells by MTT assay. Summed up:
as §1

The test system of a further experiment is HeLa S3. Nature of the experiment: Cytotoxicity against human HeLaS3 cells by MTT assay. Summed up:
as §1

For the molecule `CC(C)=CCCC1(C)Oc2ccc3c(c2CC1O)O[C@H](c1ccc(O)cc1)CC3=O` (stereo not given in full), the IC50 with KB, in the experiment with HT-29, with MCF7, in the experiment on HepG2 and with HeLa S3 was over 10 µM each time.
`C=C(C)/C=C/CC1(C)CCc2c(ccc3c2O[C@H](c2ccc(O)cc2)CC3=O)O1` (stereo not given in full): the IC50 in the experiment with KB, in the experiment on HT-29, in the experiment with MCF7, in the experiment with HepG2 and in the experiment on HeLa S3 was over 10 µM throughout.
As to `C=C(C)C(O)CC/C(C)=C/Cc1c(O)ccc2c1O[C@H](c1ccc(O)cc1)CC2=O` (stereo not given in full), the IC50 with KB, with HT-29, in the experiment with MCF7, in the experiment on HepG2 and in the experiment with HeLa S3 was over 10 µM in each case.
Regarding `C/C(=C\Cc1c(O)ccc2c1O[C@H](c1ccc(O)cc1)CC2=O)C/C=C/C(C)(C)O`, the IC50 with KB, in the experiment with HT-29, with MCF7, in the experiment with HepG2 and with HeLa S3 was over 10 µM each time.
With `C=C(C)C(O)CCC1(C)CCc2c(ccc3c2O[C@H](c2ccc(O)cc2)CC3=O)O1` (stereo not given in full), the IC50 in the experiment with KB, with HT-29, in the experiment with MCF7, in the experiment on HepG2 and in the experiment with HeLa S3 was over 10 µM in each case.
Regarding `CC1=CCC(O)C(C)(C)C1Cc1c(O)ccc2c1O[C@H](c1ccc(O)cc1)CC2=O` (stereo not given in full), the IC50 with KB, with HT-29, in the experiment on MCF7, in the experiment with HepG2 and with HeLa S3 was over 10 µM each time.
Consider `COC(C)(C)/C=C/CC1(C)CCc2c(ccc3c2O[C@H](c2ccc(O)cc2)CC3=O)O1` (stereo not given in full), for which the IC50 with KB is over 10 µM; in the experiment with HT-29, over 10 µM; in the experiment on MCF7, over 10 µM; with HepG2, over 10 µM; in the experiment on HeLa S3 it was 8.6 µM.
For `CC(C)=CCC/C(C)=C/Cc1c(O)ccc2c1O[C@H](c1ccc(O)cc1)CC2=O`, the IC50 in the experiment on KB, with HT-29, with MCF7, in the experiment on HepG2 and in the experiment with HeLa S3 was over 10 µM throughout.
On to `CC(C)=CCCC1(C)CCc2c(ccc3c2O[C@H](c2ccc(O)cc2)CC3=O)O1` (stereo not given in full), for which the IC50 in the experiment on KB is 9.9 µM; in the experiment on HT-29, over 10 µM; in the experiment on MCF7, 9.9 µM; in the experiment on HepG2, over 10 µM; with HeLa S3 it was 8.1 µM.
`CC(C)=CCCC(C)(O)C1Cc2c(ccc3c2O[C@H](c2ccc(O)cc2)CC3=O)O1` (stereo not given in full): the IC50 in the experiment on KB, in the experiment on HT-29, with MCF7, in the experiment on HepG2 and in the experiment on HeLa S3 was over 10 µM each time.
Take `COC(C)(C)/C=C/C/C(C)=C/Cc1c(O)ccc2c1O[C@H](c1ccc(O)cc1)CC2=O`: the IC50 with KB, in the experiment on HT-29, in the experiment on MCF7, with HepG2 and in the experiment on HeLa S3 was over 10 µM each time.
As to `CC1(CCC(O)C(C)(C)O)CCc2c(ccc3c2O[C@H](c2ccc(O)cc2)CC3=O)O1` (stereo not given in full), the concentration for half-maximal inhibition (IC50) in the experiment on KB, with HT-29, with MCF7, in the experiment on HepG2 and in the experiment on HeLa S3 was over 10 µM each time.
Regarding `CC(C)=CCCC1(C)CCc2c(cc(O)c3c2O[C@H](c2ccc(O)cc2)CC3=O)O1` (stereo not given in full), the 50% inhibitory concentration (IC50) in the experiment with KB is over 10 µM; in the experiment on HT-29, over 10 µM; with MCF7, over 10 µM; with HepG2, over 10 µM; with HeLa S3, 9.9 µM.
`CC(C)(O)/C=C/CC1(C)CCc2c(ccc3c2O[C@H](c2ccc(O)cc2)CC3=O)O1` (stereo not given in full): the IC50 in the experiment with KB was over 10 µM; in the experiment on HT-29, over 10 µM; in the experiment with MCF7 it was over 10 µM; in the experiment on HepG2 it was over 10 µM; in the experiment on HeLa S3, 6.6 µM.
For `C=C(CCC=C(C)C)C(O)Cc1c(O)ccc2c1O[C@H](c1ccc(O)cc1)CC2=O` (stereo not given in full), the IC50 in the experiment with KB, in the experiment on HT-29, in the experiment on MCF7, with HepG2 and in the experiment on HeLa S3 was over 10 µM each time.
`CC1(CCC2OC2(C)C)CCc2c(ccc3c2O[C@H](c2ccc(O)cc2)CC3=O)O1` (stereo not given in full): the IC50 in the experiment on KB was over 10 µM; with HT-29, over 10 µM; in the experiment with MCF7, over 10 µM; with HepG2 it was over 10 µM; in the experiment with HeLa S3 it was 8.3 µM.
With `COC(C=C(C)C)C/C(C)=C/Cc1c(O)ccc2c1O[C@H](c1ccc(O)cc1)CC2=O` (stereo not given in full), the half-inhibitory concentration (IC50) with KB, in the experiment on HT-29, with MCF7, in the experiment with HepG2 and in the experiment with HeLa S3 was over 10 µM in each case.
`COc1cccc2c1C(=O)c1c(O)c3c(c(O)c1C2=O)C[C@@](O)(C(=O)CO)C[C@@H]3O[C@H]1C[C@H](N)[C@H](O)[C@H](C)O1` [DOXORUBICIN]: the IC50 is 0.13 µM with KB; 0.34 µM in the experiment with HT-29; 0.61 µM in the experiment on MCF7; 1.07 µM in the experiment on HepG2; 0.03 µM in the experiment on HeLa S3.
